Paper PMC7709506 (ESMO Open, 2020)

Assay: Safety and tolerability
Format: in vivo, human
How it was run: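 Open-label multicentre phase I/IIa trial in adults with advanced or metastatic solid tumours. Part 1 used 3+3 oral capsule escalation at 50–800 mg/day to define DLT and MTD. Part 2 gave tablets. Treatment continued until progression, intolerable AE or study end, with dose decisions by a safety monitoring board. AEs of special interest were monitored. The safety population was all dosed patients, summarised by dose level.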

[1] = 30 patients treated with 400 mg/day

Structure (SMILES): Cn1cc(-c2ccc3c(c2)ncn3-c2cc(NS(=O)(=O)C3CC3)cc(-c3ccc(F)cc3F)c2)cn1 [ODM-203]
- Hyperbilirubinaemia [1]: 36.7%
- increased blood bilirubin [1]: 50.0%
- Alopecia (Grade 3–5, all doses (n=84)): 1 (1.2) n (%)
- Arthralgia (Grade 3–5, all doses (n=84)): 2 (2.4) n (%)
- Asthenia (Grade 3–5, all doses (n=84)): 2 (2.4) n (%)
- Blood bilirubin increased (Grade 3–5, all doses (n=84)): 20 (23.8) n (%)
- Conjugated bilirubin increased (Grade 3–5, all doses (n=84)): 0 n (%)
- Decreased appetite (Grade 3–5, all doses (n=84)): 0 n (%)
- Diarrhoea (Grade 3–5, all doses (n=84)): 5 (6.0) n (%)
- Dry mouth (Grade 3–5, all doses (n=84)): 0 n (%)
- Dry skin (Grade 3–5, all doses (n=84)): 0 n (%)
- Dysgeusia (Grade 3–5, all doses (n=84)): 0 n (%)
- Epistaxis (Grade 3–5, all doses (n=84)): 0 n (%)
- Fatigue (Grade 3–5, all doses (n=84)): 5 (6.0) n (%)
- Hyperbilirubinaemia (Grade 3–5, all doses (n=84)): 16 (19.0) n (%)
- Hyperphosphataemia (Grade 3–5, all doses (n=84)): 0 n (%)
- Hypertension (Grade 3–5, all doses (n=84)): 3 (3.6) n (%)
- Jaundice (Grade 3–5, all doses (n=84)): 2 (2.4) n (%)
- Mucosal inflammation (Grade 3–5, all doses (n=84)): 0 n (%)
- Myalgia (Grade 3–5, all doses (n=84)): 2 (2.4) n (%)
- Nasal dryness (Grade 3–5, all doses (n=84)): 0 n (%)
- Nausea (Grade 3–5, all doses (n=84)): 0 n (%)
- Onycholysis (Grade 3–5, all doses (n=84)): 1 (1.2) n (%)
- Palmar-plantar eryrthodysaestesia (Grade 3–5, all doses (n=84)): 4 (4.8) n (%)
- Stomatitis (Grade 3–5, all doses (n=84)): 3 (3.6) n (%)
- Vomiting (Grade 3–5, all doses (n=84)): 0 n (%)
- Weight decreased (Grade 3–5, all doses (n=84)): 1 (1.2) n (%)
- dose reduction due to arthralgia (N=84): 2 patients
- dose reduction due to increased blood bilirubin (N=84): 2 patients
- dose reduction due to palmar-plantar erythrodysesthesia syndrome (N=84): 3 patients
- treatment interruption due to hyperbilirubinaemia (N=84): 8 patients
- treatment interruption due to increase in blood bilirubin (N=84): 16 patients
- AE leading to death (Total (N=84)): 7 (8.3) n (%)
- AE leading to discontinuation (Total (N=84)): 30 (35.7) n (%)
- AE leading to dose reduction (Total (N=84)): 9 (10.7) n (%)
- AE leading to treatment interruption (Total (N=84)): 61 (72.6) n (%)
- Alopecia (Total (N=84)): 26 (31.0) n (%)
- Any AE (Total (N=84)): 84 (100) n (%)
- Arthralgia (Total (N=84)): 28 (33.3) n (%)
- Asthenia (Total (N=84)): 25 (29.8) n (%)
- Blood bilirubin increased (Total (N=84)): 36 (42.9) n (%)
- Conjugated bilirubin increased (Total (N=84)): 11 (13.1) n (%)
- Decreased appetite (Total (N=84)): 25 (29.8) n (%)
- Diarrhoea (Total (N=84)): 42 (50.0) n (%)
- Dry mouth (Total (N=84)): 29 (34.5) n (%)
- Dry skin (Total (N=84)): 10 (11.9) n (%)
- Dysgeusia (Total (N=84)): 20 (23.8) n (%)
- Epistaxis (Total (N=84)): 28 (33.3) n (%)
- Fatigue (Total (N=84)): 23 (27.4) n (%)
- Hyperbilirubinaemia (Total (N=84)): 28 (33.3) n (%)
- Hyperphosphataemia (Total (N=84)): 20 (23.8) n (%)
- Hypertension (Total (N=84)): 14 (16.7) n (%)
- Jaundice (Total (N=84)): 27 (32.1) n (%)
- Mucosal inflammation (Total (N=84)): 10 (11.9) n (%)
- Myalgia (Total (N=84)): 11 (13.1) n (%)
- Nasal dryness (Total (N=84)): 13 (15.5) n (%)
- Nausea (Total (N=84)): 11 (13.1) n (%)
- Onycholysis (Total (N=84)): 11 (13.1) n (%)
- Palmar-plantar eryrthodysaestesia (Total (N=84)): 30 (35.7) n (%)
- Related AE (Total (N=84)): 82 (97.6) n (%)
- Related SAEs (Total (N=84)): 14 (16.7) n (%)
- Stomatitis (Total (N=84)): 34 (40.5) n (%)
- Vomiting (Total (N=84)): 9 (10.7) n (%)
- Weight decreased (Total (N=84)): 19 (22.6) n (%)
- patients with at least one AE during treatment (all doses, N=84): 84 patients
- AE leading to death (capsule 100 mg (n=1)): 0 n (%)
- AE leading to discontinuation (capsule 100 mg (n=1)): 0 n (%)
- AE leading to dose reduction (capsule 100 mg (n=1)): 0 n (%)
- AE leading to treatment interruption (capsule 100 mg (n=1)): 1 (100) n (%)
- Alopecia (capsule 100 mg (n=1)): 0 n (%)
- Any AE (capsule 100 mg (n=1)): 1 (100) n (%)
- Arthralgia (capsule 100 mg (n=1)): 0 n (%)
- Asthenia (capsule 100 mg (n=1)): 0 n (%)
- Blood bilirubin increased (capsule 100 mg (n=1)): 0 n (%)
- Conjugated bilirubin increased (capsule 100 mg (n=1)): 0 n (%)
- Decreased appetite (capsule 100 mg (n=1)): 0 n (%)
- Diarrhoea (capsule 100 mg (n=1)): 0 n (%)
- Dry mouth (capsule 100 mg (n=1)): 0 n (%)
- Dry skin (capsule 100 mg (n=1)): 0 n (%)
- Dysgeusia (capsule 100 mg (n=1)): 0 n (%)
- Epistaxis (capsule 100 mg (n=1)): 0 n (%)
- Fatigue (capsule 100 mg (n=1)): 0 n (%)
- Hyperbilirubinaemia (capsule 100 mg (n=1)): 0 n (%)
- Hyperphosphataemia (capsule 100 mg (n=1)): 0 n (%)
- Hypertension (capsule 100 mg (n=1)): 0 n (%)
- Jaundice (capsule 100 mg (n=1)): 0 n (%)
- Mucosal inflammation (capsule 100 mg (n=1)): 0 n (%)
- Myalgia (capsule 100 mg (n=1)): 0 n (%)
- Nasal dryness (capsule 100 mg (n=1)): 0 n (%)
- Nausea (capsule 100 mg (n=1)): 0 n (%)
- Onycholysis (capsule 100 mg (n=1)): 0 n (%)
- Palmar-plantar eryrthodysaestesia (capsule 100 mg (n=1)): 0 n (%)
- Related AE (capsule 100 mg (n=1)): 1 (100) n (%)
- Related SAEs (capsule 100 mg (n=1)): 0 n (%)
- Stomatitis (capsule 100 mg (n=1)): 0 n (%)
- Vomiting (capsule 100 mg (n=1)): 0 n (%)
- Weight decreased (capsule 100 mg (n=1)): 0 n (%)
- AE leading to death (capsule 200 mg (n=3)): 0 n (%)
- AE leading to discontinuation (capsule 200 mg (n=3)): 0 n (%)
- AE leading to dose reduction (capsule 200 mg (n=3)): 0 n (%)
- AE leading to treatment interruption (capsule 200 mg (n=3)): 0 n (%)
- Alopecia (capsule 200 mg (n=3)): 0 n (%)
- Any AE (capsule 200 mg (n=3)): 3 (100) n (%)
- Arthralgia (capsule 200 mg (n=3)): 0 n (%)
- Asthenia (capsule 200 mg (n=3)): 1 (33.3) n (%)
- Blood bilirubin increased (capsule 200 mg (n=3)): 0 n (%)
- Conjugated bilirubin increased (capsule 200 mg (n=3)): 0 n (%)
- Decreased appetite (capsule 200 mg (n=3)): 0 n (%)
- Diarrhoea (capsule 200 mg (n=3)): 0 n (%)
- Dry mouth (capsule 200 mg (n=3)): 0 n (%)
- Dry skin (capsule 200 mg (n=3)): 0 n (%)
- Dysgeusia (capsule 200 mg (n=3)): 0 n (%)
- Epistaxis (capsule 200 mg (n=3)): 1 (33.3) n (%)
- Fatigue (capsule 200 mg (n=3)): 0 n (%)
- Hyperbilirubinaemia (capsule 200 mg (n=3)): 0 n (%)
- Hyperphosphataemia (capsule 200 mg (n=3)): 0 n (%)
- Hypertension (capsule 200 mg (n=3)): 0 n (%)
- Jaundice (capsule 200 mg (n=3)): 0 n (%)
- Mucosal inflammation (capsule 200 mg (n=3)): 0 n (%)
- Myalgia (capsule 200 mg (n=3)): 0 n (%)
- Nasal dryness (capsule 200 mg (n=3)): 0 n (%)
- Nausea (capsule 200 mg (n=3)): 0 n (%)
- Onycholysis (capsule 200 mg (n=3)): 0 n (%)
- Palmar-plantar eryrthodysaestesia (capsule 200 mg (n=3)): 0 n (%)
- Related AE (capsule 200 mg (n=3)): 2 (66.7) n (%)
- Related SAEs (capsule 200 mg (n=3)): 0 n (%)
- Stomatitis (capsule 200 mg (n=3)): 0 n (%)
- Vomiting (capsule 200 mg (n=3)): 0 n (%)
- Weight decreased (capsule 200 mg (n=3)): 0 n (%)
- AE leading to death (capsule 400 mg (n=7)): 0 n (%)
- AE leading to discontinuation (capsule 400 mg (n=7)): 1 (14.3) n (%)
- AE leading to dose reduction (capsule 400 mg (n=7)): 1 (14.3) n (%)
- AE leading to treatment interruption (capsule 400 mg (n=7)): 4 (57.1) n (%)
- Alopecia (capsule 400 mg (n=7)): 1 (14.3) n (%)
- Any AE (capsule 400 mg (n=7)): 7 (100) n (%)
- Arthralgia (capsule 400 mg (n=7)): 1 (14.3) n (%)
- Asthenia (capsule 400 mg (n=7)): 1 (14.3) n (%)
- Blood bilirubin increased (capsule 400 mg (n=7)): 3 (42.9) n (%)
- Conjugated bilirubin increased (capsule 400 mg (n=7)): 0 n (%)
- Decreased appetite (capsule 400 mg (n=7)): 1 (14.3) n (%)
- Diarrhoea (capsule 400 mg (n=7)): 1 (14.3) n (%)
- Dry mouth (capsule 400 mg (n=7)): 1 (14.3) n (%)
- Dry skin (capsule 400 mg (n=7)): 0 n (%)
- Dysgeusia (capsule 400 mg (n=7)): 2 (28.6) n (%)
- Epistaxis (capsule 400 mg (n=7)): 1 (14.3) n (%)
- Fatigue (capsule 400 mg (n=7)): 1 (14.3) n (%)
- Hyperbilirubinaemia (capsule 400 mg (n=7)): 2 (28.6) n (%)
- Hyperphosphataemia (capsule 400 mg (n=7)): 2 (28.6) n (%)
- Hypertension (capsule 400 mg (n=7)): 0 n (%)
- Jaundice (capsule 400 mg (n=7)): 3 (42.9) n (%)
- Mucosal inflammation (capsule 400 mg (n=7)): 1 (14.3) n (%)
- Myalgia (capsule 400 mg (n=7)): 1 (14.3) n (%)
- Nasal dryness (capsule 400 mg (n=7)): 1 (14.3) n (%)
- Nausea (capsule 400 mg (n=7)): 0 n (%)
- Onycholysis (capsule 400 mg (n=7)): 0 n (%)
- Palmar-plantar eryrthodysaestesia (capsule 400 mg (n=7)): 2 (28.6) n (%)
- Related AE (capsule 400 mg (n=7)): 7 (100) n (%)
- Related SAEs (capsule 400 mg (n=7)): 0 n (%)
- Stomatitis (capsule 400 mg (n=7)): 1 (14.3) n (%)
- Vomiting (capsule 400 mg (n=7)): 1 (14.3) n (%)
- Weight decreased (capsule 400 mg (n=7)): 1 (14.3) n (%)
- AE leading to death (capsule 600 mg (n=30)): 2 (6.7) n (%)
- AE leading to discontinuation (capsule 600 mg (n=30)): 17 (56.7) n (%)
- AE leading to dose reduction (capsule 600 mg (n=30)): 1 (3.3) n (%)
- AE leading to treatment interruption (capsule 600 mg (n=30)): 22 (73.3) n (%)
- Alopecia (capsule 600 mg (n=30)): 8 (26.7) n (%)
- Any AE (capsule 600 mg (n=30)): 30 (100) n (%)
- Arthralgia (capsule 600 mg (n=30)): 11 (36.7) n (%)
- Asthenia (capsule 600 mg (n=30)): 8 (26.7) n (%)
- Blood bilirubin increased (capsule 600 mg (n=30)): 13 (43.3) n (%)
- Conjugated bilirubin increased (capsule 600 mg (n=30)): 3 (10.0) n (%)
